In ChEMBL document CHEMBL1140227, “Histone deacetylase inhibitors through click chemistry” (J Med Chem, 2008):

Experiments:
Type in all cases: functional
HT-29 = experiment: Growth inhibition of human HT-29 cells at 10 uM relative to control; conditions: values are per cent of control
Summary of the method: (§1)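 Single-dose preliminary screen in the NCI human cancer cell line panel, run by the NIH. Percent inhibition of cell line growth was calculated by comparison with untreated samples.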

NCI-H522 = experiment: Growth inhibition of human NCI-H522 cells at 10 uM relative to control; conditions: values are per cent of control; summary of the method: as §1
HCT-116 = experiment: Growth inhibition of human HCT116 cells at 10 uM relative to control; conditions: values are per cent of control; summary of the method: as §1
UACC-62 = experiment: Growth inhibition of human UACC62 cells at 10 uM relative to control; conditions: values are per cent of control
Summary of the method: (§2)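 Single-dose NCI human tumour cell line screen, run by the NIH. Percent inhibition of cell line growth was calculated by comparison with untreated samples.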

cells = conditions: Homo sapiens, Cancer cell lines
UO-31 = experiment: Growth inhibition of human UO31 cells at 10 uM relative to control; conditions: values are per cent of control; summary of the method: as §2
CAKI-1 = experiment: Growth inhibition of human Caki1 cells at 10 uM relative to control; conditions: values are per cent of control; summary of the method: as §1
K562 = experiment: Growth inhibition of human K562 cells at 10 uM relative to control; conditions: values are per cent of control; summary of the method: as §1
NCI-H226 = experiment: Growth inhibition of human NCI-H226 cells at 10 uM relative to control; conditions: values are per cent of control; summary of the method: as §1
DU-145 = experiment: Growth inhibition of human DU145 cells at 10 uM relative to control; conditions: values are per cent of control; summary of the method: as §1
HOP-62 = experiment: Growth inhibition of human HOP62 cells at 10 uM relative to control; conditions: values are per cent of control; summary of the method: as §1
SK-MEL-2 = experiment: Growth inhibition of human SK-MEL-2 cells at 10 uM relative to control; conditions: values are per cent of control; summary of the method: as §1
MOLT-4 = experiment: Growth inhibition of human MOLT4 cells at 10 uM relative to control; conditions: values are per cent of control; summary of the method: as §1
SK-MEL-28 = experiment: Growth inhibition of human SK-MEL-28 cells at 10 uM relative to control; conditions: values are per cent of control; summary of the method: as §1
[1] = Growth inhibition of human RPMI8266 cells at 10 uM relative to control; conditions: values are per cent of control; summary of the method: as §1
SK-OV-3 = experiment: Growth inhibition of human SKOV3 cells at 10 uM relative to control; conditions: values are per cent of control; summary of the method: as §1
U-251 = experiment: Growth inhibition of human U251 cells at 10 uM relative to control; conditions: values are per cent of control; summary of the method: as §2
ACHN = experiment: Growth inhibition of human ACHN cells at 10 uM relative to control; conditions: values are per cent of control; summary of the method: as §1
NCI-H23 = experiment: Growth inhibition of human NCI-H23 cells at 10 uM relative to control; conditions: values are per cent of control; summary of the method: as §1
NCI-H460 = experiment: Growth inhibition of human NCI-H460 cells at 10 uM relative to control; conditions: values are per cent of control; summary of the method: as §1
MCF7 = experiment: Growth inhibition of human MCF7 cells at 10 uM relative to control; conditions: values are per cent of control; summary of the method: as §1
EKVX = experiment: Growth inhibition of human EKVX cells at 10 uM relative to control; conditions: values are per cent of control; summary of the method: as §1
SF-268 = experiment: Growth inhibition of human SF268 cells at 10 uM relative to control; conditions: values are per cent of control; summary of the method: as §1
SW-620 = experiment: Growth inhibition of human SW620 cells at 10 uM relative to control; conditions: values are per cent of control; summary of the method: as §2
M14 = experiment: Growth inhibition of human M14 cells at 10 uM relative to control; conditions: values are per cent of control; summary of the method: as §1
[2] = Growth inhibition of human Hs 578T cells at 10 uM relative to control; conditions: values are per cent of control; summary of the method: as §1
PC-3 = experiment: Growth inhibition of human PC3 cells at 10 uM relative to control; conditions: values are per cent of control; summary of the method: as §1
OVCAR-3 = experiment: Growth inhibition of human OVCAR-3 cells at 10 uM relative to control; conditions: values are per cent of control; summary of the method: as §1
CCRF-CEM = experiment: Growth inhibition of human CCRF-CEM cells at 10 uM relative to control; conditions: values are per cent of control; summary of the method: as §1
SNB-75 = experiment: Growth inhibition of human SNB75 cells at 10 uM relative to control; conditions: values are per cent of control; summary of the method: as §2
SF-539 = experiment: Growth inhibition of human SF539 cells at 10 uM relative to control; conditions: values are per cent of control; summary of the method: as §1
SF-295 = experiment: Growth inhibition of human SF295 cells at 10 uM relative to control; conditions: values are per cent of control; summary of the method: as §1
T47D = experiment: Growth inhibition of human T47D cells at 10 uM relative to control; conditions: values are per cent of control; summary of the method: as §2
NCI/ADR-RES = experiment: Growth inhibition of human NCI/ADR-RES cells at 10 uM relative to control; conditions: values are per cent of control; summary of the method: as §1
Malme-3M = experiment: Growth inhibition of human MALME-3M cells at 10 uM relative to control; conditions: values are per cent of control; summary of the method: as §1
HL-60(TB) = experiment: Growth inhibition of human HL-60(TB) cells at 10 uM relative to control; conditions: read-out: INH
Summary of the method: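 Single-dose cell line screen run by the NCI (NIH) in its human cancer cell line panel, which includes the leukemia line HL-60(TB). Percent growth inhibition was calculated by comparison with untreated samples.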

KM12 = experiment: Growth inhibition of human KM12 cells at 10 uM relative to control; conditions: values are per cent of control; summary of the method: as §1
NCI-H322M = experiment: Growth inhibition of human NCI-H322M cells at 10 uM relative to control; conditions: values are per cent of control; summary of the method: as §1
OVCAR-4 = experiment: Growth inhibition of human OVCAR4 cells at 10 uM relative to control; conditions: values are per cent of control; summary of the method: as §1
HCT-15 = experiment: Growth inhibition of human HCT15 cells at 10 uM relative to control; conditions: values are per cent of control; summary of the method: as §1
SN12C = experiment: Growth inhibition of human SN12C cells at 10 uM relative to control; conditions: values are per cent of control; summary of the method: as §1
HCC 2998 = experiment: Growth inhibition of human HCC2998 cells at 10 uM relative to control; conditions: values are per cent of control; summary of the method: as §1
BT-549 = experiment: Growth inhibition of human BT549 cells at 10 uM relative to control; conditions: values are per cent of control; summary of the method: as §1
MDA-MB-231 = experiment: Growth inhibition of human MDA-MB-231 cells at 10 uM relative to control; conditions: values are per cent of control; summary of the method: as §1
SK-MEL-5 = experiment: Growth inhibition of human SK-MEL-5 cells at 10 uM relative to control; conditions: values are per cent of control; summary of the method: as §1
OVCAR-5 = experiment: Growth inhibition of human OVCAR5 cells at 10 uM relative to control; conditions: values are per cent of control; summary of the method: as §1
IGROV-1 = experiment: Growth inhibition of human IGROV1 cells at 10 uM relative to control; conditions: values are per cent of control; summary of the method: as §1
A498 = experiment: Growth inhibition of human A498 cells at 10 uM relative to control; conditions: values are per cent of control; summary of the method: as §1
MDA-MB-468 = experiment: Growth inhibition of human MDA-MB-468 cells at 10 uM relative to control; conditions: values are per cent of control; summary of the method: as §1
A549 = experiment: Growth inhibition of human A549 cells at 10 uM relative to control; conditions: values are per cent of control; summary of the method: as §1
786-0 = experiment: Growth inhibition of human 786-0 cells at 10 uM relative to control; conditions: values are per cent of control; summary of the method: as §1
COLO 205 = experiment: Growth inhibition of human COLO205 cells at 10 uM relative to control; conditions: values are per cent of control; summary of the method: as §1
UACC-257 = experiment: Growth inhibition of human UACC257 cells at 10 uM relative to control; conditions: values are per cent of control; summary of the method: as §2
TK-10 = experiment: Growth inhibition of human TK10 cells at 10 uM relative to control; conditions: values are per cent of control; summary of the method: as §2
SNB-19 = experiment: Growth inhibition of human SNB19 cells at 10 uM relative to control; conditions: values are per cent of control; summary of the method: as §1
MDA-MB-435 = experiment: Growth inhibition of human MDA-MB-435 cells at 10 uM relative to control; conditions: values are per cent of control; summary of the method: as §1
OVCAR-8 = experiment: Growth inhibition of human OVCAR8 cells at 10 uM relative to control; conditions: values are per cent of control; summary of the method: as §1
LOX IMVI = experiment: Growth inhibition of human LOXIMVI cells at 10 uM relative to control; conditions: values are per cent of control; summary of the method: as §1

SMILES: O=C(NO)c1cn(C/C=C/c2ccccc2)nn1
- growth, % of control at 10 µM (HT-29): 104%
- growth, % of control at 10 µM (NCI-H522): 92.5%
- growth, % of control at 10 µM (HCT-116): 100%
- growth, % of control at 10 µM (UACC-62): 102%
- inhibition at 10 µM (cells): > 95%
- growth, % of control at 10 µM (UO-31): 72.7%
- growth, % of control at 10 µM (CAKI-1): 95%
- growth, % of control at 10 µM (K562): 119%
- growth, % of control at 10 µM (NCI-H226): 91.1%
- growth, % of control at 10 µM (DU-145): 167%
- growth, % of control at 10 µM (HOP-62): 92.4%
- growth, % of control at 10 µM (SK-MEL-2): 95.7%
- growth, % of control at 10 µM (MOLT-4): 79.6%
- growth, % of control at 10 µM (SK-MEL-28): 104%
- growth, % of control at 10 µM [1]: 94.5%
- growth, % of control at 10 µM (SK-OV-3): 107%
- growth, % of control at 10 µM (U-251): 90.1%
- growth, % of control at 10 µM (ACHN): 101%
- growth, % of control at 10 µM (NCI-H23): 104%
- growth, % of control at 10 µM (NCI-H460): 131%
- growth, % of control at 10 µM (MCF7): 122%
- growth, % of control at 10 µM (EKVX): 89.9%
- growth, % of control at 10 µM (SF-268): 92.8%
- growth, % of control at 10 µM (SW-620): 98.4%
- growth, % of control at 10 µM (M14): 106%
- growth, % of control at 10 µM [2]: 95.5%
- growth, % of control at 10 µM (PC-3): 77.6%
- growth, % of control at 10 µM (OVCAR-3): 97.1%
- growth, % of control at 10 µM (CCRF-CEM): 61%
- growth, % of control at 10 µM (SNB-75): 79.8%
- growth, % of control at 10 µM (SF-539): 135%
- growth, % of control at 10 µM (SF-295): 108%
- growth, % of control at 10 µM (T47D): 97.8%
- growth, % of control at 10 µM (NCI/ADR-RES): 107%
- growth, % of control at 10 µM (Malme-3M): 110%
- growth, % of control at 10 µM (HL-60(TB)): 94.5%
- growth, % of control at 10 µM (KM12): 104%
- growth, % of control at 10 µM (NCI-H322M): 109%
- growth, % of control at 10 µM (OVCAR-4): 94.3%
- growth, % of control at 10 µM (HCT-15): 98.8%
- growth, % of control at 10 µM (SN12C): 95.3%
- growth, % of control at 10 µM (HCC 2998): 105%
- growth, % of control at 10 µM (BT-549): 107%
- growth, % of control at 10 µM (MDA-MB-231): 96.1%
- growth, % of control at 10 µM (SK-MEL-5): 148%
- growth, % of control at 10 µM (OVCAR-5): 104%
- growth, % of control at 10 µM (IGROV-1): 89.4%
- growth, % of control at 10 µM (A498): 95.2%
- growth, % of control at 10 µM (MDA-MB-468): 105%
- growth, % of control at 10 µM (A549): 107%
- growth, % of control at 10 µM (786-0): 132%
- growth, % of control at 10 µM (COLO 205): 133%
- growth, % of control at 10 µM (UACC-257): 125%
- growth, % of control at 10 µM (TK-10): 130%
- growth, % of control at 10 µM (SNB-19): 94.9%
- growth, % of control at 10 µM (MDA-MB-435): 103%
- growth, % of control at 10 µM (OVCAR-8): 106%
- growth, % of control at 10 µM (LOX IMVI): 90.2%
